# Screens: PubChem BioAssay, several laboratories
# UPR XBP1 act = adaptive UPR (XBP1) activation; activation, % at 20 µM; AID 463104; 0.33% of 330,000 active; CHO-XBP1 luciferase reporter, IRE1-XBP1 UPR activation, luminescence; percent of tunicamycin response, DMSO as zero;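 active means versus positive control, 20 µM dose yields 30% or more activation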
#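 Test system: CHO-XBP1 luciferase reporter cells | Buffer or medium: Serum-containing F12 medium, 10% FBS | Schedule: 6 h compound exposure at 37 °C, 5% CO2 | Detection: Steady-Glo luciferase glow luminescence, 10 min after reagent addition | Read-out basis: Activation, % of tunicamycin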
# UPR CHOP act = activators of apoptotic arm of unfolded protein response (CHOP); CHO-CHOP luciferase reporter, UPR activation, luminescence; percent of tunicamycin response over DMSO baseline; 0.34% of 330,000 active; activation, % at 10 µM;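 active means at 10 µM dose, activation of 40% or more, normalized to positive control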
#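 Assay system: CHO cells with stable CHOP pathway luciferase reporter; Buffer or medium: F12 plus 10% serum; Times: 16-18 h cell attachment, then 6 h compound exposure, 37 °C; Signal: luciferase luminescence; Read-out basis: percent activation relative to tunicamycin control; Control set: tunicamycin high control, DMSO low control.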
# Jurkat NFkB inh = lowers PMA/ionomycin-induced NF-kB signal in Jurkat cells | inhibition, % at 4 µM | 0.53% of 330,000 active | PMA/ionomycin-induced NF-kB luciferase reporter, luminescence; in the data active means inhibition above about 50%
# 697 NFkB inh = lowers PMA/ionomycin-induced NF-kB signal in 697 B cells; 697 B-cell NF-kB luciferase reporter, 16 h; inhibition, % at 4 µM; 0.33% of 330,000 active; in the data active means inhibition above about 35%
# CHOP inh = blocks CHOP induction under ER stress. CHO-K1 CHOP-promoter luciferase, tunicamycin-induced, 15-18 h. inhibition, % at 10 µM. 3.8% of 220,000 active. AID 2732;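 active means compounds that reduced the stress-induced luciferase reporter signal by more than about 70% of percent inhibition, limit read from the data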
# Numbers stand for hits; n = inactive; x = not tested or not shown. This excerpt belongs to a sample that is enriched for hits.
SMILES,UPR XBP1 act,UPR CHOP act,Jurkat NFkB inh,697 NFkB inh,CHOP inh
COC(=O)CSc1nnc(-c2ccccc2OC)o1,n,n,n,n,n
CCN(CC(=O)Nc1c(F)cccc1F)C(=O)CCCc1cccs1,n,n,n,n,x
CCOC(=O)Cn1c(C)c(Br)c(=O)c2cccc(C)c21,n,n,n,n,92
CC(Sc1nc(-c2ccccc2)cc(C(F)(F)F)n1)C(=O)N1CCCC1 (centres undefined),n,n,n,n,92.2
O=C(NNC(=O)c1ccc(-c2ccccc2)cc1)c1ccccc1,n,n,n,n,80.7
COC(=O)c1ccc(Cn2c(C)cc(C)[n+]2C)o1,n,n,n,n,73
COCCNC(=O)/C(C#N)=C\c1ccc(CNC(=O)C(=O)Nc2ccc(C)c(C)c2)o1,n,n,n,n,n
COc1nc(N(C)S(=O)(=O)c2ccc(C)cc2)nc(C)c1Cl,n,n,n,n,83
CCOCCCNC(=O)C1(O)c2ccccc2NC(=O)N1c1ccc(Cl)c(Cl)c1 (centres undefined),n,n,n,n,x
Cc1ccc(C(=O)c2cc(C)sc2NC(=O)CN2CCN(C(=O)c3ccco3)CC2)cc1,n,n,n,n,82
CCOC(=O)c1c(C)[nH]c(C(=O)CSc2nnc(-c3cccs3)n2Cc2ccccc2)c1C,n,n,n,n,79
COCC(=O)Nc1ncc(S(=O)(=O)c2ccc([N+](=O)[O-])cc2)s1,n,n,n,n,n
COc1ccc(CC(=O)NNc2ncnc3c2cnn3Cc2ccccc2)cc1OC,n,n,n,n,n
NC(=O)CC(NC(=O)Cc1cccc2ccccc12)c1ccc(NCc2ccccn2)c([N+](=O)[O-])c1 (centres undefined),n,n,n,n,n
Cc1cccc(N=C2NN=C(c3c(C)[nH]c4ccccc34)CS2)c1,n,n,n,n,72
CC(C)(C)c1cc(C(C)(C)C)cc(S(=O)(=O)CCc2ccccn2)c1,n,n,n,n,70
O=C(/C=C/c1ccc([N+](=O)[O-])cc1)Nc1ncc([N+](=O)[O-])s1,x,x,x,x,94.2
CCOc1cc(C(=O)NC2CCCCCCC2)cc(OCC)c1OCC,n,n,n,n,x
Cc1ccc(NC(=O)c2ccc3c(c2)C(=O)N(c2cc(C)ccc2C)C3=O)nc1,n,n,n,n,x
O=C1/C(=C\c2ccc(O)cc2)SC(=S)N1c1cccnc1,n,n,n,n,78
O=C(CN1CCCc2ccccc21)Nc1ccc(F)cc1[N+](=O)[O-],n,n,n,n,74
Cc1ccc(C)c(NC(=O)CC2Oc3ccccc3NC2=O)c1 (centres undefined),n,n,n,n,x
Cc1ccc2cc(CN(CC(C)C)S(=O)(=O)c3cccc4nonc34)c(=O)[nH]c2c1,n,n,n,n,x
CCC(C)(C)NC(=O)C(c1cccn1C)N(Cc1ccccc1)C(=O)Cn1nnc2ccccc21 (centres undefined),x,x,x,x,n
CC(C)c1ccc(/C=N/NC(=O)CN(c2cccc(Cl)c2Cl)S(C)(=O)=O)cc1,n,n,n,n,86
SMILES,UPR XBP1 act,UPR CHOP act,Jurkat NFkB inh,697 NFkB inh,CHOP inh
CCCc1c(O)nc(SCC(=O)O)[nH]c1=O,n,n,n,n,75.9
O=C(NC(=S)Nc1nc(-c2ccc([N+](=O)[O-])cc2)cs1)c1ccco1,n,n,n,n,x
O=C(CSc1ncnc2c1cnn2-c1ccc(Cl)cc1)NCc1ccc2c(c1)OCO2,n,n,n,n,72.4
CC(=O)NNC(=O)CCn1c2c(c3ccccc31)CCCC2,n,n,n,n,n
CC(C)(C)NC(=O)NC(=O)COC(=O)C1=COCCO1,n,n,n,n,81.1
Cc1cccc(N/C(N)=N/c2nc(CSc3ccc(Cl)cc3)cc(=O)[nH]2)c1,38,n,n,n,n
Cc1ccc(CNC(=O)CN(C(=O)C2(C)CC(=O)N=C3C=CC=CN32)c2ccccc2F)cc1 (centres undefined),n,n,n,n,x
Cc1ccnc2c(N3C(=O)C4C5C=CC(C5)C4(C)C3=O)cccc12 (centres undefined),n,n,n,n,n
Cc1ccc(NC(=O)Nc2ccc3c(c2)OCO3)c(OC(F)F)c1,n,n,n,n,x
CC(C)c1ccc(CNC(=O)C2CCCN2S(=O)(=O)c2ccccc2)cc1 (centres undefined),n,n,n,n,x
O=C(CN1C(=O)/C(=C\C=C\c2ccccc2)SC1=S)Nc1ccc(F)cc1,n,n,n,n,89
O=C(N/N=C/c1ccc([N+](=O)[O-])o1)C1CCCC1,n,n,n,n,x
Cc1noc(C(=O)Nc2cccc(Cl)c2)c1Cl,n,n,n,n,x
Fc1ccc(Nc2nc(-c3ccncc3)nc3ccccc23)cc1,n,n,n,n,90
Cc1cc(Oc2ccc(C#N)cc2)nc(NCc2ccccc2)n1,n,n,n,n,76.7
O=c1cc(-c2ccccc2Cl)oc2c([N+](=O)[O-])c(O)cc(O)c12,n,n,n,n,76
COc1ccc(OC)c(C(=O)CSc2nccc(-c3ccc(Br)cc3)n2)c1,n,n,n,n,79.9
Cc1cc2ncn(C(=O)c3c(-c4ccccc4)noc3C)c2cc1C,n,n,n,n,72
C=CCn1c(SCc2ccc(Cl)cc2)nc2cc(C(=O)N3CCC(C(N)=O)CC3)ccc2c1=O,n,n,n,n,83.2
COc1ccc(OC)c(/C=N\NC(=O)c2ccc(-c3ccccc3)cc2)c1,n,n,n,n,x
O=c1c2ccccc2c(C=Nc2ccc(O)cc2)c(O)n1Cc1ccccc1,n,n,n,n,93
Cc1sc2nc(CSc3cccc(C(F)(F)F)c3)[nH]c(=O)c2c1C,n,n,n,n,73
CC(=O)Oc1c(C)cc(Cl)cc1C(=O)Nc1ccc([N+](=O)[O-])cc1Cl,n,n,n,n,92
CCCC(=O)N=C1SC2CS(=O)(=O)CC2N1c1ccc(-c2nc3ccc(C)cc3s2)cc1 (centres undefined),65,n,n,n,77
FC(F)(F)c1cc(Sc2ccccc2)nc(-c2ccccn2)n1,n,n,n,n,71
Cc1nn(-c2ccccn2)c2nc(-c3cccs3)cc(C(=O)NCc3ccco3)c12,n,n,n,n,n
Oc1ccccc1C(Nc1nccs1)c1ccc2cccnc2c1O (centres undefined),n,n,n,n,71
CCCS(=O)(=O)c1c(S(=O)(=O)CCC)c2c(N)cccn2c1C(=O)c1ccc(Br)cc1,n,n,n,n,n
COc1nnc(-c2ccc(N3CCOCC3)c(NC(=O)c3ccccc3)c2)c2ccccc12,n,n,n,n,86.3
O=C(CN1C(=O)C2CCCCC2C1=O)Nc1cc([N+](=O)[O-])ccc1F (centres undefined),n,n,n,n,x
